Blank lines part the entries; values can stand above or below the molecule they belong to. The source made the active and inactive calls. The rule behind the calls is not given here.
Tests used:
[1] = tested on: SK-OV-3; assay: Upregulation of GLUT1 in human SK-OV-3 cells at 50 nM after 24 hrs by immunoblotting analysis; format: functional, cell-based
[2] = tested on: OVCAR-3; assay: […] of glycolysis in human OVCAR-3 cells ssessed as decrease in conversion of D-[5-3H(N)]-glucose to 3H2O at 50 nM incubated for 24 hrs by liquid scintillation counting; format: functional, cell-based
How it was run: (§1)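 Medium was acidified to 0.2 N HCl, and 3H2O was allowed to diffuse into water for 3 days before scintillation counting. Results are given as % glucose conversion/5 × 10^5 cells/6 h, triplicates.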

[3] = tested on: OVCAR-3; assay: Upregulation of GLUT1 in human OVCAR-3 cells at 50 […] after 24 hrs by immunoblotting analysis; format: functional, cell-based
[4] = tested on: SK-OV-3; assay: […] of glycolysis in human SK-OV-3 cells ssessed as decrease in conversion of D-[5-3H(N)]-glucose to 3H2O at 50 nM incubated for 24 hrs by liquid scintillation counting; format: functional, cell-based; how it was run: as §1
[5] = tested on: OVCAR-3; assay: Antiproliferative activity against human OVCAR-3 cells assessed as decrease in size of colonies at 75nM after 3 weeks by crystal violet staining based assay; format: functional, cell-based
How it was run: (§2)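 Soft agar colony assay: wells pre-coated with 0.6% agar in complete medium, with cells overlaid in medium containing 0.3% agar. Fresh 0.3% agar medium was added every 3–5 days. Inhibitor was 75 nM for SKOV-3 and OVCAR-3. After 3 weeks, colonies were crystal violet stained and counted above 100 μm diameter (SKOV-3, A2780) or 50 μm (OVCAR-3), reported as colonies per well.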

[6] = tested on: SK-OV-3; assay: Antitumor activity against human SK-OV-3 cells xenografted in NSG mouse assessed as reduction tumor volume at 4.5 mg/kg/day, po for 4 weeks relative to control; format: functional; set-up: scale not given: the % may be the effect or the level left
How it was run: (§3)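 Female NSG mice aged 6–7 weeks received 4 × 10^6 SKOV-3 cells in serum-free medium s.c. on the right flank. At about 100 mm3, mice were grouped 5 per group and gavaged daily at 0, 1.5, 3 or 4.5 mg/kg for 28 days. Caliper volume was calculated as lw2/2, with body weights tracked and endpoint tumors weighed; mean ± SD.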

[7] = tested on: A2780; assay: Antiproliferative activity against human A2780 cells assessed as decrease in number of colonies at 75nM after 3 weeks by crystal violet staining based assay; format: functional, cell-based; how it was run: as §2
[8] = Toxicity in NSG mouse xenografted with human derived High-grade serous ovarian cancer cell model of OVC-PDX2 assessed as reduction in body weight at 4 mg/kg/day, po for 30 days relative to control; format: organism-based; conditions: in vivo, 720 h, time 30 day
How it was run: (§4)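 Serous ovarian carcinoma fragments of 1–2 mm3 were implanted s.c. on the right flank of 6–8-week female NSG mice and re-passaged at about 1 cm3. At an average of 100 mm3, mice were grouped 5 per group and gavaged with 4 mg/kg/day for 30 days. Caliper volume was calculated as lw2/2, with body weight monitored and endpoint xenografts weighed.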

[9] = tested on: SK-OV-3; assay: Antiproliferative activity against human SK-OV-3 cells assessed as reduction in number of cells at 75 nM after 24 to 72 hrs; format: functional, cell-based; conditions: time 24-72 hrs
How it was run: (§5)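 For 72-h growth curves, cells in 12-well plates in RPMI 1640 with 10% FBS were grown with or without 75 nM inhibitor. Cell numbers were determined by Coulter counting after trypsinization. Data are mean ± SD of triplicates.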

[10] = tested on: A2780; assay: Antiproliferative activity against human A2780 cells assessed as decrease in size of colonies at 75nM after 3 weeks by crystal violet staining based assay; format: functional, cell-based; how it was run: as §2
[11] = Antitumor activity against human derived High-grade serous ovarian cancer cell xenografted in NSG mouse model of OVC-PDX3 assessed as decrease in tumor weight at 4 mg/kg/day, po 30 days relative to control; format: functional, Ovarian carcinoma cell; set-up: scale not given: the % may be the effect or the level left; conditions: time 30 day; how it was run: as §4
[12] = Antitumor activity against human derived High-grade serous ovarian cancer cell xenografted in NSG mouse model of OVC-PDX3 assessed as decrease in tumor volume at 4 mg/kg/day, po 30 days relative to control; format: functional, Ovarian carcinoma cell; set-up: scale not given: the % may be the effect or the level left; conditions: time 30 day; how it was run: as §4
[13] = Toxicity in NSG mouse xenografted with SK-OV-3 cells assessed as reduction in body weight at 4.5 mg/kg/day, po for 4 weeks relative to control; format: organism-based; set-up: scale not given: the % may be the effect or the level left; conditions: in vivo, 672 h; how it was run: as §3
[14] = tested on: OVCAR-3; assay: Antiproliferative activity against human OVCAR-3 cells assessed as reduction in number of cells at 25 to 75 nM after 24 hrs; format: functional, cell-based; conditions: dose 25-75 nM
How it was run: (§6)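 Cells were grown in 12-well plates in RPMI 1640 with 10% FBS and treated with 0, 25, 50 or 75 nM inhibitor for 24 h. They were then trypsinized and counted with a Coulter counter. Data are mean ± SD of triplicates.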

[15] = tested on: A2780; assay: Antiproliferative activity against human A2780 cells assessed as reduction in cell viability up to 2 uM after 72 hrs by MTT assay; format: functional, cell-based
How it was run: (§7)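 Cells in RPMI 1640 with 10% FBS were exposed to inhibitor over a range up to 10 µM for 72 h. Viability was read by MTT staining with absorbance at 570 nm, and IC50 was obtained by curve fitting. Data are mean ± SD of triplicates, representative of 3 independent experiments.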

[16] = tested on: HEY; assay: Antiproliferative activity against human HEY cells assessed as decrease in size of colonies at 75nM after 3 weeks by crystal violet staining based assay; format: functional, cell-based
[17] = tested on: HEY; assay: Antiproliferative activity against human HEY cells assessed as reduction in cell viability after 72 hrs MTT assay; format: functional, cell-based; how it was run: as §7
[18] = Antitumor activity against human derived High-grade serous ovarian cancer cell xenografted in NSG mouse model of OVC-PDX2 assessed as decrease in tumor volume at 4 mg/kg/day, po 30 days relative to control; format: functional, Ovarian carcinoma cell; set-up: scale not given: the % may be the effect or the level left; conditions: time 30 day; how it was run: as §4
[19] = tested on: HEY; assay: Antiproliferative activity against human HEY cells assessed as decrease in number of colonies at 75nM after 3 weeks by crystal violet staining based assay; format: functional, cell-based
[20] = tested on: A2780; assay: Antiproliferative activity against human A2780 cells assessed as reduction in number of cells at 75 nM after 24 to 72 hrs; format: functional, cell-based; conditions: time 24-72 hrs; how it was run: as §5
[21] = tested on: OVCAR-3; assay: Antiproliferative activity against human OVCAR-3 cells assessed as reduction in number of cells at 75 nM after 24 to 72 hrs; format: functional, cell-based; conditions: time 24-72 hrs; how it was run: as §5
[22] = tested on: SK-OV-3; assay: Antiproliferative activity against human SK-OV-3 cells assessed as reduction in cell viability after 72 hrs MTT assay; format: functional, cell-based; conditions: SK-OV-3, 72 h; how it was run: as §7
[23] = tested on: SK-OV-3; assay: Antiproliferative activity against human SK-OV-3 cells assessed as decrease in size colonies at 75nM after 3 weeks by crystal violet staining based assay; format: functional, cell-based; how it was run: as §2
[24] = tested on: SK-OV-3; assay: Antitumor activity against human SK-OV-3 cells xenografted in NSG mouse assessed as reduction tumor weight at 4.5 mg/kg/day, po for 4 weeks relative to control; format: functional; set-up: scale not given: the % may be the effect or the level left; how it was run: as §3
[25] = tested on: SK-OV-3; assay: Antiproliferative activity against human SK-OV-3 cells assessed as reduction in number of cells at 25 to 75 nM after 24 hrs; format: functional, cell-based; conditions: dose 25-75 nM; how it was run: as §6
[26] = Antitumor activity against human derived High-grade serous ovarian cancer cell xenografted in NSG mouse model of OVC-PDX2 assessed as decrease in tumor weight at 4 mg/kg/day, po 30 days relative to control; format: functional, Ovarian carcinoma cell; set-up: scale not given: the % may be the effect or the level left; conditions: time 30 day; how it was run: as §4
[27] = tested on: SK-OV-3; assay: Antiproliferative activity against human SK-OV-3 cells assessed as decrease in number of colonies at 75nM after 3 weeks by crystal violet staining based assay; format: functional, cell-based; how it was run: as §2
[28] = tested on: HEY; assay: Antiproliferative activity against human HEY cells assessed as reduction in number of cells at 75 nM after 24 to 72 hrs; format: functional, cell-based; conditions: time 24-72 hrs; how it was run: as §5
[29] = Toxicity in NSG mouse xenografted with human derived High-grade serous ovarian cancer cell model of OVC-PDX3 assessed as reduction in body weight at 4 mg/kg/day, po for 30 days relative to control; format: organism-based; conditions: in vivo, 720 h, time 30 day; how it was run: as §4
[30] = tested on: OVCAR-3; assay: Antiproliferative activity against human OVCAR-3 cells assessed as decrease in number of colonies at 75nM after 3 weeks by crystal violet staining based assay; format: functional, cell-based; how it was run: as §2
[31] = tested on: OVCAR-3; assay: Antiproliferative activity against human OVCAR-3 cells assessed as reduction in cell viability after 72 hrs by MTT assay; format: functional, cell-based; conditions: OVCAR-3, 72 h; how it was run: as §7
[32] = tested on: OVCAR-3; assay: […] of glycolysis in human OVCAR-3 cells ssessed as decrease in conversion of D-[5-3H(N)]-glucose to 3H2O at 0.25 mM incubated for 24 hrs by liquid scintillation counting; format: functional, cell-based; how it was run: as §1
[33] = tested on: SK-OV-3; assay: Upregulation of GLUT1 in human SK-OV-3 cells at 0.25 mM after 24 hrs by immunoblotting analysis; format: functional, cell-based
[34] = tested on: OVCAR-3; assay: Upregulation of GLUT1 in human OVCAR-3 cells at 0.25 mM after 24 hrs by immunoblotting analysis; format: functional, cell-based
[35] = tested on: SK-OV-3; assay: […] of glycolysis in human SK-OV-3 cells ssessed as decrease in conversion of D-[5-3H(N)]-glucose to 3H2O at 0.25 mM incubated for 24 hrs by liquid scintillation counting; format: functional, cell-based; how it was run: as §1
[36] = tested on: OVCAR-3; assay: […] of glycolysis in human OVCAR-3 cells ssessed as decrease in conversion of D-[5-3H(N)]-glucose to 3H2O at 2 mM incubated for 24 hrs by liquid scintillation counting; format: functional, cell-based; how it was run: as §1
[37] = tested on: SK-OV-3; assay: Upregulation of GLUT1 in human SKOV-3 cells at 2 mM after 24 hrs by immunoblotting analysis; format: functional, cell-based
[38] = tested on: OVCAR-3; assay: Upregulation of GLUT1 in human OVCAR-3 cells at 2 mM after 24 hrs by immunoblotting analysis; format: functional, cell-based
[39] = tested on: SK-OV-3; assay: […] of glycolysis in human SK-OV-3 cells ssessed as decrease in conversion of D-[5-3H(N)]-glucose to 3H2O at 2 mM incubated for 24 hrs by liquid scintillation counting; format: functional, cell-based; how it was run: as §1

SMILES: COc1ccc([C@@H](O)[C@@H](C)Oc2ccc([C@H]3O[C@H](c4ccc(O[C@H](C)[C@H](O)c5ccc6c(c5)OCO6)c(OC)c4)[C@H](C)[C@H]3C)cc2OC)cc1OC
Activity [1]: Active
Activity [2]: Active
Activity [3]: Active
Activity [4]: Active

IC50 [22]: 188 nM
IC50 [31]: 60 nM
SMILES: Cc1c(NC(=O)c2cc(C(N)=O)nc3cc(F)ccc23)c(C(F)(F)F)nn1Cc1ccc(C#N)cc1 [BAY-876]
Activity [5]: Active
Activity [6]: 68%
Activity [7]: inactive
Activity [8]: Non-Toxic
Activity [9]: Active
Activity [10]: inactive
Activity [11]: 71%
Activity [12]: >60%
Activity [13]: 18%
Activity [14]: Dose-Dependent Effect
Activity [15]: inactive
Activity [16]: Active
IC50 [17]: 1000 nM
Activity [18]: >60%
Activity [19]: Active
Activity [20]: inactive
Activity [21]: Active
Activity [23]: Active
Activity [24]: 66%
Activity [25]: Dose-Dependent Effect
Activity [26]: 50%
Activity [27]: Active
Activity [28]: Active
Activity [29]: Non-Toxic
Activity [30]: Active

SMILES: CCOC(=O)[C@@]1(CCCCCCOc2ccc(Cl)cc2)CO1
Activity [32]: Active
Activity [33]: Active
Activity [34]: Active
Activity [35]: Active

SMILES: CN(C)C(=N)NC(=N)N
Activity [36]: Active
Activity [37]: Active
Activity [38]: Active
Activity [39]: Active

From ChEMBL document CHEMBL5712904 (Cancers (Basel), 2018)
